Assay [1] deals with SH-SY5Y. The assay can be described thus: Neuroprotective activity against H2O2-induced cytotoxicity in human SH-SY5Y cells at 25 to 100 uM preincubated for 1 hr followed by H2O2-stimulation and measured after 4 hrs by MTT assay. The assay is classed as functional, cell-based. The essentials: (§1)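 SH-SY5Y cells preincubated with compound (25, 50 or 100 μM) for 1 h, then exposed to 300 μM H2O2 for 4 h. Viability read by MTT assay. Trolox served as positive control.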
On the technique in general: Tetrazolium dyes change colour on reduction, which living cells bring about.

The subject of assay [2] is SH-SY5Y. The experiment in a line: Neuroprotective activity against H2O2-induced cytotoxicity in human SH-SY5Y cells at 25 uM preincubated for 1 hr followed by H2O2-stimulation and measured after 4 hrs by MTT assay. The assay is classed as functional, cell-based. In short, it runs like this:
as §1

Assay [3] concerns SH-SY5Y. The experiment in a line: Inhibition of H2O2-induced apoptosis in human SH-SY5Y cells assessed as viable cells at 25 uM preincubated for 1 hr followed by H2O2-stimulation and measured after 4 hrs by Annexin V-FITC/propidium iodide staining-based flow cytometric analysis (reference value: 50.7%). The conditions noted are these: read-out: Activity. The assay is classed as functional. On the technique in general: A flow cytometer gives signals particle by particle.

Assay [4] concerns SH-SY5Y. The experiment in a line: Inhibition of H2O2-induced apoptosis in human SH-SY5Y cells assessed as early apoptotic cells at 25 uM preincubated for 1 hr followed by H2O2-stimulation and measured after 4 hrs by Annexin V-FITC/propidium iodide staining-based flow cytometric analysis (reference value: 2.25%). The assay is classed as functional. Also on record: scale not given: the % may be the effect or the level left.

In assay [5] the test system is SH-SY5Y. The experiment in a line: Inhibition of H2O2-induced apoptosis in human SH-SY5Y cells assessed as late apoptotic cells at 25 uM preincubated for 1 hr followed by H2O2-stimulation and measured after 4 hrs by Annexin V-FITC/propidium iodide staining-based flow cytometric analysis (reference value: 24.9%). The assay is classed as functional. Also on record: scale not given: the % may be the effect or the level left.

The subject of assay [6] is SH-SY5Y. The experiment in a line: Inhibition of H2O2-induced apoptosis in human SH-SY5Y cells assessed as necrotic cells at 25 uM preincubated for 1 hr followed by H2O2-stimulation and measured after 4 hrs by Annexin V-FITC/propidium iodide staining-based flow cytometric analysis (reference value: 22.2%). Also on record: scale not given: the % may be the effect or the level left. The assay is classed as functional.

For assay [7], the system named is SH-SY5Y. The experiment in a line: Inhibition of H2O2-induced apoptosis in human SH-SY5Y cells assessed as decrease in caspase-3 activity at 25 uM. The assay is classed as functional, cell-based. In short, it runs like this:
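SH-SY5Y cells exposed to H2O2 with or without test compound; caspase-3 activity in the cells quantified with a commercial caspase-3 activity assay kit; data given as means ± SDs.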

Structures are written as SMILES. Activity calls are given as the source filed them. No cut-off for these calls is given here.

Consider `COC1=C[C@@H](C)[C@@H]2C[C@H]3OC(=O)C[C@H]4[C@](C)(O)[C@@H](O)C(=O)[C@H]([C@@]2(C)C1=O)[C@@]34C`, for which the outcome in the assay with SH-SY5Y [1] was inactive.
Turning to `COC1=C[C@@H](C)[C@@H]2C[C@H]3OC(=O)C[C@H]4C(CO)=C(OC)C(=O)[C@H]([C@@]2(C)C1=O)[C@@]34C`, in the assay on SH-SY5Y [2], the outcome was Active. Besides, in the assay with SH-SY5Y [3], the viability at 25 µM is 76.8%. The figures for the Activity with SH-SY5Y [4], in the assay on SH-SY5Y [5] and in the assay with SH-SY5Y [6] were 2.96%, 13% and 7.31%, respectively.
With `COC1=C[C@@H](C)[C@@H]2C[C@H]3OC(=O)C[C@H]4[C@](C)(O)[C@H](OC)[C@@H](O)[C@H]([C@@]2(C)C1=O)[C@@]34C`, the outcome in the assay with SH-SY5Y [1] was Active.
In the case of `COC1=C[C@@H](C)[C@@H]2C[C@H]3OC(=O)C[C@@]4(O)C(C)=C(OC)C(=O)[C@H]([C@@]2(C)C1=O)[C@@]34C`, in the assay with SH-SY5Y [2], the outcome was Active. Also, the viability at 25 µM in the assay with SH-SY5Y [3] came out at 72.1%. For the same molecule, the Activity with SH-SY5Y [4] is 3.18%; in the assay on SH-SY5Y [5], 13.4%; with SH-SY5Y [6], 11.3%.
Turning to `COC1=C[C@@H](C)[C@@H]2C[C@H]3OC(=O)C[C@H]4[C@](C)(O)[C@@H]5OCO[C@H]5[C@H]([C@@]2(C)C1=O)[C@@]34C`, in the assay with SH-SY5Y [1], the result was Active.
`COC1=C[C@@H](C)[C@@H]2C[C@H]3O[C@@H](O[C@@H]4O[C@H](CO)[C@@H](O)[C@H](O)[C@H]4O)C[C@H]4[C@](C)(O)[C@H](OC)[C@@H](O)[C@H]([C@@]2(C)C1=O)[C@@]34C`: the result with SH-SY5Y [1] was Active.
The same measure, in the same setting: the value for `COC1=C[C@@H](C)[C@@H]2C[C@H]3OC(=O)C=C4C(C)=C(OC)C(=O)[C@@H]([C@]43C)[C@@]2(C)C1=O` was “Active”.
As for `COC1=C[C@@H](C)[C@@H]2C[C@H]3OC(=O)C[C@H]4[C@@H](C)[C@H](OC)[C@@H](OC(=O)c5cc(OC)c6c(c5)OCO6)[C@H]([C@@]2(C)C1=O)[C@@]34C`, the outcome in the assay with SH-SY5Y [2] and with SH-SY5Y [7] was Active. In addition, the viability at 25 µM in the assay with SH-SY5Y [3] was 79.8%. Moreover, the Activity worked out at 2.2% with SH-SY5Y [4], 10.1% in the assay on SH-SY5Y [5] and 7.89% with SH-SY5Y [6].
As for `COC1=C[C@@H](C)[C@@H]2C[C@H]3OC(=O)C=C4[C@@H](C)[C@@H]5OCO[C@H]5[C@@H]([C@]43C)[C@@]2(C)C1=O`, in the assay on SH-SY5Y [1], the result was inactive.
For `COC1=C[C@@H](C)[C@@H]2C[C@H]3OC(=O)C[C@H]4[C@@H](C)[C@@H](O)C(=O)[C@H]([C@@]2(C)C1=O)[C@@]34C`, in the assay on SH-SY5Y [1], the outcome was inactive.
Regarding `COC1=C[C@@H](C)[C@@H]2C[C@H]3OC(=O)C[C@@]4(O)[C@@H](C)[C@H](OC)[C@@H](O)[C@H]([C@@]2(C)C1=O)[C@@]34C`, the result in the assay with SH-SY5Y [1] was Active.
The same measure, in the same setting: the value for `COC1=C[C@@H](C)[C@@H]2C[C@H]3OC(=O)C[C@H]4[C@@H](C)[C@H](O)C(=O)[C@H]([C@@]2(C)C1=O)[C@@]34C` was “inactive”.
As for `COC1=C[C@@H](C)[C@@H]2C[C@H]3OC(=O)C[C@H]4[C@@H](C)[C@@H]5OCO[C@H]5[C@H]([C@@]2(C)C1=O)[C@@]34C`, in the assay with SH-SY5Y [1], the outcome was Active.
Turning to `COC1=C[C@@H](C)[C@@H]2C[C@H]3O[C@@H](O[C@@H]4O[C@H](CO)[C@@H](O)[C@H](O)[C@H]4O)C[C@@H]4[C@@]3(C)[C@H]([C@H](O)C(=O)[C@@]4(C)O)[C@@]2(C)C1=O`, the result with SH-SY5Y [1] was inactive.
In the case of `COC1=C[C@@H](C)[C@@H]2C[C@H]3O[C@@H](O[C@@H]4O[C@H](CO)[C@@H](O)[C@H](O)[C@H]4O)C[C@@H]4[C@@]3(C)[C@H]([C@H](O)C(=O)[C@@]4(C)OC(C)=O)[C@@]2(C)C1=O`, the outcome in the assay on SH-SY5Y [1] was inactive.
Take `COC1=C[C@@H](C)[C@@H]2C[C@H]3O[C@@H](O[C@@H]4O[C@H](CO)[C@@H](O)[C@H](O)[C@H]4O)C[C@H]4C(C)=C(OC)C(=O)[C@H]([C@@]2(C)C1=O)[C@@]34C` [PICRASINOSIDE B]: the outcome with SH-SY5Y [2] and with SH-SY5Y [7] was Active. Also, in the assay on SH-SY5Y [3], the viability at 25 µM amounted to 82.2%. The figures for the Activity in the assay on SH-SY5Y [4], with SH-SY5Y [5] and in the assay on SH-SY5Y [6] were 1.86%, 8.55% and 7.43%, respectively.
Turning to `COC1=C[C@@H](C)[C@@H]2C[C@H]3O[C@@H](O[C@@H]4O[C@H](CO)[C@@H](O)[C@H](O)[C@H]4O)C[C@H]4[C@@H](C)[C@H](OC)[C@@H](O)[C@H]([C@@]2(C)C1=O)[C@@]34C`, in the assay on SH-SY5Y [1], the result was Active.
Take `COC1=C[C@@H](C)[C@@H]2C[C@H]3OC(=O)C[C@H]4C(C)=C(OC)C(=O)[C@H]([C@@]2(C)C1=O)[C@@]34C` [QUASSIN]: the result in the assay with SH-SY5Y [2] was Active. Further, in the assay on SH-SY5Y [3], the viability at 25 µM was 73.1%. The Activity with SH-SY5Y [4] is 2.45%; in the assay with SH-SY5Y [5], 13.7%; in the assay on SH-SY5Y [6], 10.7%.
Regarding `COC1=C(C)[C@@H]2CC(=O)O[C@@H]3C[C@H]4[C@H](C)C[C@H](O)C(=O)[C@]4(C)[C@@H](C1=O)[C@@]32C`, in the assay with SH-SY5Y [1], the outcome was Active.

Values taken from ChEMBL document CHEMBL4480463, “Quassinoids from Picrasma quassioides and Their Neuroprotective Effects” (2019).
